Laboratory results from ChEMBL document CHEMBL1138558, “Synthesis of some new 1,2,4-triazoles, their Mannich and Schiff bases and evaluation of their antimicrobial activities” (2009).
Activity calls are given as the source filed them. The rule behind the calls is not given here.

What was measured:
Type in all cases: functional
Enterococcus faecalis = test: Antimicrobial activity against Enterococcus faecalis ATCC 29212 at 10 mg/mL after 18 hrs by agar-well diffusion method; conditions: for zone of inhibition at 10000 µg/mL: ATCC 29212, 18 h, read-out: IZ
Procedure, shortened: (§1)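 Agar-well diffusion: each bacterium suspended in Mueller Hinton broth at about 10⁶ cfu/mL, flood-inoculated onto Mueller Hinton agar and dried. 5-mm wells were cut with a sterile cork-borer and filled with the test solution. Plates were incubated 18 h at 35 °C. The read-out was the diameter of the inhibition zone.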

Candida tropicalis = test: Antimicrobial activity against Candida tropicalis ATCC 13803 at 10 mg/mL after 18 hrs by agar-well diffusion method; conditions: for zone of inhibition at 10000 µg/mL: ATCC 13803, 18 h, read-out: IZ
Procedure, shortened: (§2)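 Candida cultures were suspended in Mueller Hinton broth at about 10⁶ cfu/mL, flood-inoculated onto Sabouraud dextrose agar and dried. Test solution was loaded into 5-mm wells bored in the agar. Plates were incubated 18 h at 35 °C, and activity was scored as the inhibition zone around each well.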

Pseudomonas aeruginosa = test: Antimicrobial activity against Pseudomonas aeruginosa ATCC 27853 at 10 mg/mL after 18 hrs by agar-well diffusion method; conditions: for zone of inhibition at 10000 µg/mL: ATCC 27853, 18 h, read-out: IZ; procedure, shortened: as §1
Staphylococcus aureus = test: Antimicrobial activity against Staphylococcus aureus ATCC 25923 at 10 mg/mL after 18 hrs by agar-well diffusion method; conditions: for zone of inhibition at 10000 µg/mL: ATCC 25923, 18 h, read-out: IZ; procedure, shortened: as §1
Bacillus cereus = test: Antimicrobial activity against Bacillus cereus 702 Roma at 10 mg/mL after 18 hrs by agar-well diffusion method; conditions: for zone of inhibition at 10000 µg/mL: read-out: IZ; procedure, shortened: as §1
[1] = tested on: Yersinia pseudotuberculosis; test: Antimicrobial activity against Yersinia pseudotuberculosis ATCC 911 at 10 mg/mL after 18 hrs by agar-well diffusion method; conditions: for zone of inhibition at 10000 µg/mL: ATCC 911, 18 h, read-out: IZ
Procedure, shortened: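 Bacteria suspended in Mueller Hinton broth at about 10⁶ cfu/mL, flood-inoculated onto Mueller Hinton agar and dried. Test substance placed into 5-mm wells bored with a sterile cork-borer. Incubation 18 h at 35 °C, then the inhibition zone around each well measured.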

Escherichia coli = test: Antimicrobial activity against Escherichia coli ATCC 25922 at 10 mg/mL after 18 hrs by agar-well diffusion method; conditions: for zone of inhibition at 10000 µg/mL: ATCC 25922, 18 h, read-out: IZ; procedure, shortened: as §1
Candida albicans = test: Antimicrobial activity against Candida albicans ATCC 60193 at 10 mg/mL after 18 hrs by agar-well diffusion method; conditions: for zone of inhibition at 10000 µg/mL: ATCC 60193, 18 h, read-out: IZ; procedure, shortened: as §2

SMILES	zone of inhibition at 10000 µg/mL (Enterococcus faecalis) [mm]	inhibition zone (IZ) (Candida tropicalis)	zone of inhibition at 10000 µg/mL (Pseudomonas aeruginosa) [mm]	zone of inhibition at 10000 µg/mL (Staphylococcus aureus) [mm]	zone of inhibition at 10000 µg/mL (Bacillus cereus) [mm]	zone of inhibition at 10000 µg/mL [1] [mm]	zone of inhibition at 10000 µg/mL (Escherichia coli) [mm]	inhibition zone (IZ) (Candida albicans)	inhibition zone (IZ) (Pseudomonas aeruginosa)	inhibition zone (IZ) (Staphylococcus aureus)	inhibition zone (IZ) [1]	inhibition zone (IZ) (Escherichia coli)	zone of inhibition at 10000 µg/mL (Candida tropicalis) [mm]	zone of inhibition at 10000 µg/mL (Candida albicans) [mm]	inhibition zone (IZ) (Enterococcus faecalis)	inhibition zone (IZ) (Bacillus cereus)
O=C(CSc1nnc(-c2ccncc2)n1-c1ccccc1)N/N=C/c1ccc(F)cc1	30	inactive	38	30	23	25	30	inactive								
Cc1ccc(-n2c(S)nnc2CSc2nnc(-c3ccncc3)n2-c2ccccc2)cc1	15	inactive			6			inactive	inactive	inactive	inactive	inactive				
CC(C)CSc1nnc(-c2ccncc2)n1-c1ccccc1	30		30	25	30	30	25						8	8		
O=C(CSc1nnc(-c2ccncc2)n1-c1ccccc1)N/N=C/c1c(Cl)cccc1Cl		inactive						inactive	inactive	inactive	inactive	inactive			inactive	inactive
Cc1ccc(Nc2nnc(CSc3nnc(-c4ccncc4)n3-c3ccccc3)s2)cc1	20	inactive	35	25	20	22	31	inactive								
O=C(CSc1nnc(-c2ccncc2)n1-c1ccccc1)N/N=C/c1ccc(O)c(O)c1		inactive						inactive	inactive	inactive	inactive	inactive			inactive	inactive
Cc1ccc(N(C)c2nnc(CSc3nnc(-c4ccncc4)n3-c3ccccc3)s2)cc1	7	inactive	15	22	17	16	28	inactive								
Sc1nnc(-c2ccncc2)n1-c1ccccc1		inactive						inactive	inactive	inactive	inactive	inactive			inactive	inactive
Cc1ccc(-n2c(CSc3nnc(-c4ccncc4)n3-c3ccccc3)nn(CN3CCN(C)CC3)c2=S)cc1		inactive						inactive	inactive	inactive	inactive	inactive			inactive	inactive
S=c1oc(CSc2nnc(-c3ccncc3)n2-c2ccccc2)nn1CNCCN1CCOCC1		inactive					6	inactive	inactive	inactive	inactive				inactive	inactive
CSc1nnc(-c2ccncc2)n1-c1ccccc1	30		30	25	30	30	30						9	9		
O=C(CSc1nnc(-c2ccncc2)n1-c1ccccc1)N/N=C/c1ccccn1	20	inactive	40	24	20	30	42	inactive								
CN1CCN(Cn2nc(-c3ccncc3)n(-c3ccccc3)c2=S)CC1	28	inactive	30	24	23	24	24	inactive								
Cc1ccc(NC(=S)NNC(=O)CSc2nnc(-c3ccncc3)n2-c2ccccc2)cc1									inactive	inactive	inactive	inactive	7	7	inactive	inactive
Sc1nnc(CSc2nnc(-c3ccncc3)n2-c2ccccc2)o1				8	6				inactive		inactive	inactive	6	6	inactive	
O=C(CSc1nnc(-c2ccncc2)n1-c1ccccc1)N/N=C/c1ccccc1O	30	inactive	30	25	25	30	30	inactive								
CCOC(=O)CSc1nnc(-c2ccncc2)n1-c1ccccc1									inactive	inactive	inactive	inactive	13	13	inactive	inactive
O=C(CSc1nnc(-c2ccncc2)n1-c1ccccc1)N/N=C/c1ccncc1		inactive						inactive	inactive	inactive	inactive	inactive			inactive	inactive
S=c1n(CNCCN2CCOCC2)nc(-c2ccncc2)n1-c1ccccc1	16	inactive	14	21	15	22	20	inactive								
S=c1n(CN2CCN(Cn3nc(-c4ccncc4)n(-c4ccccc4)c3=S)CC2)nc(-c2ccncc2)n1-c1ccccc1		inactive						inactive	inactive	inactive	inactive	inactive			inactive	inactive
NNC(=O)CSc1nnc(-c2ccncc2)n1-c1ccccc1		inactive						inactive	inactive	inactive	inactive	inactive			inactive	inactive
O=C(CSc1nnc(-c2ccncc2)n1-c1ccccc1)N/N=C/c1cccnc1		inactive				7	8	inactive	inactive	inactive					inactive	inactive
COc1ccc(/C=N/NC(=O)CSc2nnc(-c3ccncc3)n2-c2ccccc2)cc1	28	inactive	30	28	25	30	24	inactive								
